Laboratory results published in ChEMBL document CHEMBL1128385, “Three-dimensional quantitative structure-activity relationships of somatostatin analogues. 1. Comparative molecular field analysis of growth hormone release-inhibiting potencies” (J Med Chem, 1995).
Where a SMILES comes first, the peptide text is derived from it. Bridges are numbered along the chain shown (N, C = ends). [ ]: non-standard residue; d: D form. dPhe(4-Cl) = N[C@H](Cc1ccc(Cl)cc1)C(=O)O; 2Nal = N[C@@H](Cc1ccc2ccccc2c1)C(=O)O; d2Nal = N[C@H](Cc1ccc2ccccc2c1)C(=O)O; Abu = CC[C@H](N)C(=O)O

Organism: Rattus norvegicus
Test: In vitro GH release inhibiting potency on anterior pitutaries from adult male rats, relative to somatostatin
Type: functional
Method in brief: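 Rat anterior pituitary cells (adult males, 200-250 g), trypsin/DNase dispersed, plated 2 × 10^5 cells/well, cultured 96 h at 37 °C in serum-supplemented DMEM. After washing, cells were pulsed 3 h at 37 °C with 1 nM GRF(1-29)NH2 ± graded analogue doses in medium 199/1% BSA, quadruplicate wells. Medium GH was measured by double-antibody RIA. Potency relative to somatostatin (=1.0) came from four-point assay (mean of ≥3 experiments) or IC50 comparison.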

Point of comparison: `CC(C)C[C@@H]1NC(=O)[C@H](Cc2ccccc2)NC(=O)CCCCCCNC(=O)[C@H](Cc2ccccc2)NC(=O)[C@H]([C@@H](C)O)NC(=O)[C@H](CCCCN)NC(=O)[C@@H](Cc2c[nH]c3ccccc23)NC1=O` (stereo in doubt), GHI 1.05. Against it:
- CC(C)C1NC(=O)[C@H](CCCCN)NC(=O)[C@@H](Cc2c[nH]c3ccccc23)NC(=O)C(Cc2ccc(O)cc2)NC(=O)CCSSCC(C(=O)N[C@@H](Cc2ccccc2)C(N)=O)NC1=O (single isomer, unassigned) — higher, 23
- C[C@@H](O)[C@H](NC(=O)[C@H](CCCCN)NC(=O)[C@@H](Cc1c[nH]c2ccccc12)NC(=O)[C@H](Cc1ccc(O)cc1)NC(=O)[C@H](Cc1ccc(Cl)cc1)NC(=O)[C@H](N)Cc1ccccc1)C(=O)N[C@@H](Cc1ccccc1)C(=O)N[C@@H](Cc1ccc2ccccc2c1)C(N)=O — higher, 100
- CC(C)[C@@H]1NC(=O)C(CCCCN)NC(=O)[C@@H](Cc2c[nH]c3ccccc23)NC(=O)C(Cc2ccccc2)NC(=O)[C@@H]2CCCN2C(=O)C(Cc2ccccc2)NC1=O (single isomer, unassigned) — lower, 0.29
- CC(C)[C@H](NC(=O)[C@H](CCCCN)NC(=O)[C@@H](Cc1c[nH]c2ccccc12)NC(=O)[C@H](Cc1ccc(O)cc1)NC(=O)[C@H](C)NC(=O)[C@H](N)Cc1ccc(Cl)cc1)C(=O)N[C@@H](C)C(=O)N[C@H](Cc1ccccc1)C(N)=O — higher, 417
- C[C@@H](O)[C@@H]1NC(=O)[C@H](CCCN=C(N)N)NC(=O)[C@@H](Cc2c[nH]c3ccccc23)NC(=O)[C@H](Cc2ccccc2)NC(=O)[C@H](Cc2ccccc2)NC(=O)CCCCCCNC(=O)[C@H](Cc2ccccc2)NC1=O (stereo in doubt) — higher, 14
- C[C@@H](O)[C@@H]1NC(=O)C(CCCCN)NC(=O)[C@@H](Cc2c[nH]c3ccccc23)NC(=O)C(Cc2ccccc2)NC(=O)[C@@H]2CCCN2C(=O)[C@@H]2CCCN2C1=O (single isomer, unassigned) — higher, 125
- CC(C)[C@H](NC(=O)[C@H](CCCCN)NC(=O)[C@@H](Cc1c[nH]c2ccccc12)NC(=O)[C@H](Cc1ccc(O)cc1)NC(=O)[C@H](C)NC(=O)[C@H](N)Cc1ccc(Cl)cc1)C(=O)N[C@@H](C)C(=O)N[C@@H](Cc1ccc2ccccc2c1)C(N)=O (H-[dPhe(4-Cl)]AY[dW]KVA[2Nal]-NH2) — higher, 45
- CC1NC(=O)[C@H]([C@@H](C)O)NC(=O)C(CCCCN)NC(=O)[C@@H](Cc2c[nH]c3ccccc23)NC(=O)C(Cc2ccccc2)NC(=O)[C@@H]2CCCN2C1=O (single isomer, unassigned; 61) — higher, 500
- C[C@@H](O)[C@@H]1NC(=O)[C@H](CCCCN)NC(=O)[C@@H](Cc2c[nH]c3ccccc23)NC(=O)[C@H](Cc2ccccc2)NC(=O)[C@H](Cc2ccccc2)NC(=O)CCCCCCNC(=O)[C@H](Cc2ccccc2)NC1=O (stereo in doubt) — higher, 1.08
- C[C@@H](O)[C@@H]1NC(=O)[C@H](CCCCN)NC(=O)[C@H](Cc2c[nH]c3ccc(Br)cc23)NC(=O)[C@H](Cc2ccccc2)NC(=O)[C@H](Cc2ccccc2)NC(=O)CCCCCCNC(=O)[C@H](Cc2ccccc2)NC1=O (stereo in doubt) — higher, 50
- CC[C@@H]1NC(=O)[C@H](CCCCN)NC(=O)[C@@H](Cc2c[nH]c3ccccc23)NC(=O)[C@H](Cc2ccc(O)cc2)NC(=O)[C@@H](NC(=O)[C@H](N)Cc2ccccc2)CSSC[C@@H](C(=O)N[C@@H](Cc2ccc3ccccc3c2)C(N)=O)NC1=O (H-[dF]CY[dW]K[Abu]C[2Nal]-NH2; disulfide 2-7) — lower, 0.03
- C[C@@H](O)[C@@H]1NC(=O)[C@H](CCCN)NC(=O)[C@@H](Cc2c[nH]c3ccccc23)NC(=O)[C@H](Cc2ccccc2)NC(=O)[C@H](Cc2ccccc2)NC(=O)CCCCCCNC(=O)[C@H](Cc2ccccc2)NC1=O (stereo in doubt) — higher, 20
- CC(C)[C@H](NC(=O)[C@H](CCCCN)NC(=O)[C@@H](Cc1c[nH]c2ccccc12)NC(=O)[C@H](Cc1ccc(O)cc1)NC(=O)[C@H](Cc1ccccc1)NC(=O)[C@H](N)Cc1ccccc1)C(=O)N[C@@H](Cc1ccccc1)C(=O)N[C@H](Cc1ccc2ccccc2c1)C(N)=O (H-[dF]FY[dW]KVF[d2Nal]-NH2) — higher, 12500
